Legend:
[1] = biological target: 5-hydroxytryptamine receptor 1D (Homo sapiens, UniProt P28221); test: Binding affinity to 5-HT1DR (unknown origin)
Outline: (§1)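 Run by the NIMH Psychoactive Drug Screening Program as competition radioligand binding on crude membranes of cells expressing the recombinant receptor. Eleven dilutions (0.05 nM–50 μM, prepared at 5× assay concentration) were made in 50 mM Tris-HCl, 10 mM MgCl₂, 1 mM EDTA, pH 7.4. Incubation was 1.5 h at rt in the dark, followed by GF/B filtration (0.3% PEI) and scintillation counting. IC₅₀ was converted to Ki; at least triplicate.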

[2] = Half life in ICR mouse plasma at 10 mg/kg, ip measured upto 8 hrs by LC-MS/MS; format: ADME, organism-based
Outline: (§2)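 Male ICR mice, 7–8 weeks, 30 ± 5 g; single dose 1 mg/kg iv or 10 mg/kg ip (n = 4 each). Carotid artery blood at 0, 0.08 (iv only), 0.25, 0.5, 1, 2, 4, 6, 8 h. Plasma precipitated with acetonitrile containing internal standard, quantified by LC–MS/MS. Parameters by non-compartmental analysis; AUClast by trapezoidal rule; values mean ± SD.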

[3] = biological target: T1, 5-hydroxytryptamine receptor 2C (Homo sapiens, UniProt P28335); test: Binding affinity to 5-HT2CR (unknown origin); outline: as §1
T1 sequence (P28335 whole entry): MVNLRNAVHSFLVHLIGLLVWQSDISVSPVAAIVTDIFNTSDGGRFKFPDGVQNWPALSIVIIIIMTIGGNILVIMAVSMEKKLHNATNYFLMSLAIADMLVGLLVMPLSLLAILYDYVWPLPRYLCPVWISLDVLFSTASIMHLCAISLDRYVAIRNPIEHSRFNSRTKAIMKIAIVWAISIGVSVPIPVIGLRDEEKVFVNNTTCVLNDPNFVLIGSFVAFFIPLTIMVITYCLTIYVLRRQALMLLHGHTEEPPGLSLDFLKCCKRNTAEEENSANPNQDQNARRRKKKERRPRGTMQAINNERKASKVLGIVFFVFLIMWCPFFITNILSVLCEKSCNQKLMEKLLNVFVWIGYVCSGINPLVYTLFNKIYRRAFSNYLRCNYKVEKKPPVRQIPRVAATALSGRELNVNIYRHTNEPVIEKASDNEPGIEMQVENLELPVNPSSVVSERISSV

[4] = AUClast in ICR mouse plasma at 10 mg/kg, ip measured upto 8 hrs by LC-MS/MS analysis; format: ADME, organism-based; design: route intraperitoneal, dose 10 mg/kg, time <=8; outline: as §2
[5] = biological target: CYP2C19 (Homo sapiens, UniProt P33261); test: Inhibition of CYP2C19 in human liver microsomes assessed as remaining activity at 10 uM using S-mephenytoin as substrate preincubated for 5 mins followed by addition of NADPH generating system and incubated for 15 mins by LC/MS relative to control; format: ADME; conditions: probe S-mephenytoin, time 20 min, read-out: Activity
Outline: (§3)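 Human liver microsomes (0.25 mg/mL) in 0.1 M phosphate pH 7.4 with a five-substrate cocktail: phenacetin 50 μM, diclofenac 10 μM, S-mephenytoin 100 μM, dextromethorphan 5 μM, midazolam 2.5 μM. Compound at 0 (control) or 10 μM. Preincubated 5 min at 37 °C, NADPH-generating system added, 15 min at 37 °C. Stopped with acetonitrile plus internal standard; substrate metabolites measured by LC/MS.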

[6] = Volume of distribution in steady state in ICR mouse plasma at 1 mg/kg, iv measured upto 8 hrs by LC-MS/MS analysis; format: ADME, organism-based; conditions: read-out: Vdss; outline: as §2
[7] = biological target: 5-hydroxytryptamine receptor 5A (Homo sapiens, UniProt P47898); test: Binding affinity to 5-HT5AR (unknown origin); outline: as §1
[8] = MRTinfinity in ICR mouse plasma at 10 mg/kg, ip measured upto 8 hrs by LC-MS/MS analysis; format: ADME, organism-based; outline: as §2
[9] = biological target: T2, 5-hydroxytryptamine receptor 7 (Homo sapiens, UniProt P34969); test: Agonist activity at 5-HT7R (unknown origin) transfected in HEK293 cells expressing tTA-dependent luciferase reporter and beta arrestin 2-TEV fusion gene assessed as beta arrestin recruitment incubated for 22 hrs by Tango assay; format: functional, cell-based; conditions: hek293
[10] = biological target: T2, 5-hydroxytryptamine receptor 7
[11] = biological target: T3, 5-hydroxytryptamine receptor 3A (Homo sapiens, UniProt P46098); test: Binding affinity to 5-HT3R (unknown origin); outline: as §1
T3 sequence (P46098 whole entry): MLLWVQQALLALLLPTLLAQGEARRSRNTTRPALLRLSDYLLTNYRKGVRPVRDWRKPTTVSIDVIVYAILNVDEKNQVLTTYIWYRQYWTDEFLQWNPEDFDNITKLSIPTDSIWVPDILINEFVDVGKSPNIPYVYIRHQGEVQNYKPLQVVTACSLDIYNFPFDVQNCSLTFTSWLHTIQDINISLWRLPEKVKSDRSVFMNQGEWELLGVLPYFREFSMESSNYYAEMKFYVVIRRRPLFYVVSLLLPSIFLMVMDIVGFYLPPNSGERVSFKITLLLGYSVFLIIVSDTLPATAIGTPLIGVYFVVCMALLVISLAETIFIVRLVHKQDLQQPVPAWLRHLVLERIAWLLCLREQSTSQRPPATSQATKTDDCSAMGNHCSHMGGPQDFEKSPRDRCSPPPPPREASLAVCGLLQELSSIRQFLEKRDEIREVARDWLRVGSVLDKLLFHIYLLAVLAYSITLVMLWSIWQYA

[12] = biological target: T2, 5-hydroxytryptamine receptor 7; test: Displacement of [3H] D-lysergic acid diethylamide from 5-HT7R (unknown origin) transfected in HEK293 cells incubated for 1.5 hrs by microbeta scintillation counter analysis; format: cell-based; conditions: read-out: Ki
[13] = biological target: T4, CYP1A2 (Homo sapiens, UniProt P05177); test: Inhibition of CYP1A2 in human liver microsomes assessed as remaining activity at 10 uM using phenacetin as substrate preincubated for 5 mins followed by addition of NADPH generating system and incubated for 15 mins by LC/MS relative to control; format: ADME; conditions: probe phenacetin, time 20 min, read-out: Activity; outline: as §3
T4 sequence (P05177 whole entry): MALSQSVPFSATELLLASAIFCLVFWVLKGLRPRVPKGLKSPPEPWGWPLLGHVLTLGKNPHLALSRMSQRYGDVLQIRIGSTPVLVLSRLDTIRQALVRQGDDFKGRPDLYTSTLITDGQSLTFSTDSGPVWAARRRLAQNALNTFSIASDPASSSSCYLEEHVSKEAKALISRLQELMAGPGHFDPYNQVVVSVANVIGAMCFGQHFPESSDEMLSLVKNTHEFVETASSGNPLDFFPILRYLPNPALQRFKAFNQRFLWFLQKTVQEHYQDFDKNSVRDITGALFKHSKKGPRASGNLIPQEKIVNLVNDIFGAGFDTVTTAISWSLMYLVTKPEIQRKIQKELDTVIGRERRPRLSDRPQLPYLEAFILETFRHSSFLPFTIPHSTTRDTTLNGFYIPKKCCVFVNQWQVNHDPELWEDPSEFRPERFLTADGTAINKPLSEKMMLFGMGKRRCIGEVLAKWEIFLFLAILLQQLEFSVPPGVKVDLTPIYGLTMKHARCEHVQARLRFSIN

[14] = biological target: 5-hydroxytryptamine receptor 1E (Homo sapiens, UniProt P28566); test: Binding affinity to 5-HT1ER (unknown origin); outline: as §1
5-hydroxytryptamine receptor 1E, sequence (P28566 whole entry): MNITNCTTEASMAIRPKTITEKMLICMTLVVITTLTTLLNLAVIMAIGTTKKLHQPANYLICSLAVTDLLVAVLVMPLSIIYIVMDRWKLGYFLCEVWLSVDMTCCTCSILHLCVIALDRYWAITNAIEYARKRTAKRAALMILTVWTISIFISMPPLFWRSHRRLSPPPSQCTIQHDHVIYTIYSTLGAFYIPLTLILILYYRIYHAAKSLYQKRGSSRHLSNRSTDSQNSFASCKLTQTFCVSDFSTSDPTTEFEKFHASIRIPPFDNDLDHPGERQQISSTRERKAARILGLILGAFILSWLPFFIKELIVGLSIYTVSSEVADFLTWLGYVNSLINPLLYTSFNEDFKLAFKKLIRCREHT

T2 sequence (P34969 whole entry, the tested form may be a part): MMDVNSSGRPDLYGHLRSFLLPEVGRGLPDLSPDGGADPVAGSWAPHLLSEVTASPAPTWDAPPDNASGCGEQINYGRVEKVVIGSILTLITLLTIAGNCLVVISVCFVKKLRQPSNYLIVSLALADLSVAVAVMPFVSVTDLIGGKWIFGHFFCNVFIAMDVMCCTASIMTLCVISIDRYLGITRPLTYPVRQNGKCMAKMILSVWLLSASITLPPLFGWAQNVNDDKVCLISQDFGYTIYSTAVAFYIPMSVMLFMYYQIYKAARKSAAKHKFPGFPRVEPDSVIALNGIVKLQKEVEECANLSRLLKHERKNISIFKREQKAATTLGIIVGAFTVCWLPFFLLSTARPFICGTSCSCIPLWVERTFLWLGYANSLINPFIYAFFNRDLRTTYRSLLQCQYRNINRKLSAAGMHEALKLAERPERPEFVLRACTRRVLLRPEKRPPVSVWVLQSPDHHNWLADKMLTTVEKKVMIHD
5-hydroxytryptamine receptor 1D, sequence (P28221 whole entry): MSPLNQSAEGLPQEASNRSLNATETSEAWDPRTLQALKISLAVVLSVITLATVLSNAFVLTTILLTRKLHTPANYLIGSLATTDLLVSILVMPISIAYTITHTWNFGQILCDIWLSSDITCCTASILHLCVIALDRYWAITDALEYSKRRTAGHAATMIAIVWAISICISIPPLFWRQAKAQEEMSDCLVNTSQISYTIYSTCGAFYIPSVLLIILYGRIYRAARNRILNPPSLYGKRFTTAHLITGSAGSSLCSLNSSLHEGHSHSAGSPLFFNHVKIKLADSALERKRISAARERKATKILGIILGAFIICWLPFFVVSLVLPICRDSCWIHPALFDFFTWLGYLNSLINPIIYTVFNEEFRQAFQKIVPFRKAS
CYP2C19, sequence (P33261 whole entry): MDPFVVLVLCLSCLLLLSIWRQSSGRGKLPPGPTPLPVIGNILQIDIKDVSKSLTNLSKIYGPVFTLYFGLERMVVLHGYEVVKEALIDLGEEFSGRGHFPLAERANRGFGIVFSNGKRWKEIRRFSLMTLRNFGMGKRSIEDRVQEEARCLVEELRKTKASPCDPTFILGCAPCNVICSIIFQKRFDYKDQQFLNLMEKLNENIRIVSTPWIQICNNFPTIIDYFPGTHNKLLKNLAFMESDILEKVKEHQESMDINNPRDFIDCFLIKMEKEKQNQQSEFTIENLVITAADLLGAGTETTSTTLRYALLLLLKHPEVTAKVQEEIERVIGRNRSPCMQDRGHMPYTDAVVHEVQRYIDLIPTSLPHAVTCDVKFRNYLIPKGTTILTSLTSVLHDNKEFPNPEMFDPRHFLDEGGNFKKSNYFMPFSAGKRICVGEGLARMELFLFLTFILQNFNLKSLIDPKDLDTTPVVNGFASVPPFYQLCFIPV
5-hydroxytryptamine receptor 5A, sequence (P47898 whole entry): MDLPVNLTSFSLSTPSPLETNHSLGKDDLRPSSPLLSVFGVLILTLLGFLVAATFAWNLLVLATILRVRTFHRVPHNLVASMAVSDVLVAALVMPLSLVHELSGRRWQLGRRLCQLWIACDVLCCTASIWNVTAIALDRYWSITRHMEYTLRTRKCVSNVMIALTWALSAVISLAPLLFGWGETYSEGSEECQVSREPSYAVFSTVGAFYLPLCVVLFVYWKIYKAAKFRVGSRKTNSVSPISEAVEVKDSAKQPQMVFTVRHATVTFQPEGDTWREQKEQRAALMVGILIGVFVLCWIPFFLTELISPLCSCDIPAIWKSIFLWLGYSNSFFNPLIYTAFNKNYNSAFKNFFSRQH

For CCNCCc1ccc(Cl)c(-c2ccccc2OC)c1.Cl, the Ki [1] was 5.3 nM, the half-life [2] was 1 h and the Ki [3] was > 10000 nM. The AUC(0-t) at 8 h [4] was 442 ng·h/mL, the activity at 0.25 h, 10 µM [5] was 90.3% and the Vd [6] was 19.5 L/kg. The Ki [7] was 700 nM, the MRT inf [8] was 1.3 h and the EC50 [9] was “Not Active”. For the same molecule, the EC50 [10] was 180 nM, the Ki [11] was > 10000 nM and the Ki [12] was 2.8 nM. For the same molecule, the activity at 0.25 h, 10 µM [13] was 94.3% and the Ki [14] was 2600 nM.

Source: ChEMBL document CHEMBL5038590, “Discovery of G Protein-Biased Ligands against 5-HT7R” (J Med Chem, 2021)
